Experimental data from different studies.
Lines come from different studies, so protocols differ.
ABL1 Y253F: Tyrosine-protein kinase ABL1 (ABL1, Homo sapiens, UniProt P00519, Y253F)
ABL1 Y253F phosphorylated: Tyrosine-protein kinase ABL1, phosphorylated (ABL1, Homo sapiens, UniProt P00519, Y253F)
ABL1 T315I phosphorylated: Tyrosine-protein kinase ABL1, phosphorylated (ABL1, Homo sapiens, UniProt P00519, T315I)
ABL1: Tyrosine-protein kinase ABL1 (ABL1, Homo sapiens, UniProt P00519)
ABL1 F317I phosphorylated: Tyrosine-protein kinase ABL1, phosphorylated (ABL1, Homo sapiens, UniProt P00519, F317I)
ABL1 F317I non-phosphorylated: Tyrosine-protein kinase ABL1, non-phosphorylated (ABL1, Homo sapiens, UniProt P00519, F317I)
ABL1 M351T phosphorylated: Tyrosine-protein kinase ABL1, phosphorylated (ABL1, Homo sapiens, UniProt P00519, M351T)
ABL1 Q252H non-phosphorylated: Tyrosine-protein kinase ABL1, non-phosphorylated (ABL1, Homo sapiens, UniProt P00519, Q252H)
ABL1 M351T: Tyrosine-protein kinase ABL1 (ABL1, Homo sapiens, UniProt P00519, M351T)
ABL1 non-phosphorylated: Tyrosine-protein kinase ABL1, non-phosphorylated (ABL1, Homo sapiens, UniProt P00519)
ABL1 phosphorylated: Tyrosine-protein kinase ABL1, phosphorylated (ABL1, Homo sapiens, UniProt P00519)

| Compound | target | test | setting | quantity | value |
| --- | --- | --- | --- | --- | --- |
| CC1CCCN1c1nccc(-c2cnn3ncccc23)n1 (centres unmarked) | ABL1 Y253F | binding | 1 µM | remaining binding | 96% |
| Cc1cnc(NC2CCOCC2)nc1-n1cnc(C(=O)NC(CN)c2cc(F)cc(Cl)c2)c1 (centres unmarked) | Tyrosine-protein kinase ABL1 (ABL1, Homo sapiens, UniProt P00519, T315I) | enzyme activity, inhibitor, radiometric | 1 µM | remaining activity | 115% |
| O=C(Nc1c[nH]nc1C(=O)NC1CCNCC1)c1cc(F)cc(F)c1 | ABL1 Y253F phosphorylated | binding, competition with immobilised ligand | 1 µM | remaining binding | 100% |
| CCOC(=O)c1cc2cc(-c3cc(C(=O)NCc4ccc(C(=O)O)cc4)nn3C)ccc2[nH]1 | ABL1 T315I phosphorylated | cell-free assay, competition with immobilised ligand | 0.1 µM | remaining binding | 92% |
| COc1cc2ncnc(Nc3ccc(Oc4ccccc4)cc3C)c2cc1OC | ABL1 | enzyme activity, inhibitor | 1 µM | inhibition | 13% |
| Nc1ncc2c(n1)-c1c([nH]c3ccc(C#CC4CC4)cc13)CCCC2 | ABL1 F317I phosphorylated | binding, competition with immobilised ligand | 1 µM | remaining binding | 86% |
| Cc1cc(NC(=O)c2cccc3cc(-c4cccc5[nH]nc(N)c45)ccc23)ccc1F | ABL1 Y253F | enzyme activity, inhibitor | 0.1 µM | activity vs control | 91% |
| CC(C)c1ccc(NC(=O)c2cccs2)c(-c2nc3ccccc3[nH]c2=O)c1 | ABL1 | enzyme activity, inhibitor | 1 µM | activity vs control | 115% |
| O=C(NCCCN1CCOCC1)c1ccc(Nc2nccc(-c3cc4ccccc4s3)n2)cc1 | ABL1 Y253F phosphorylated | binding, competition with immobilised ligand | 1 µM | remaining binding | 44% |
| Nc1ncnc2occ(-c3ccc(NC(=O)Nc4cc(C(F)(F)F)ccc4F)cc3)c12 | ABL1 F317I non-phosphorylated | cell-free assay, inhibitor | 20 µM | remaining signal | 0.45% |
| CC(=O)N1CCC(c2ccc(C(=O)NC(=N)N)cc2C(F)(F)F)CC1 | ABL1 F317I phosphorylated | binding | 1 µM | remaining binding | 96% |
| CN(c1nccc(-c2cnn3ncccc23)n1)C1CC1 | Tyrosine-protein kinase ABL1 (ABL1, Homo sapiens, UniProt P00519, F317L) | binding | 1 µM | remaining binding | 100% |
| O=C(N1CCS(=O)(=O)CC1)N1C[C@H](c2ccc(OC(F)(F)F)cc2)C[C@H](c2nc(C3CC3)no2)C1 | Tyrosine-protein kinase ABL1, phosphorylated (ABL1, Homo sapiens, UniProt P00519, H396P) | cell-free assay, competition with immobilised ligand | 1 µM | remaining binding | 100% |
| COc1cnc(Nc2cccc(S(N)(=O)=O)c2)nc1N1CCN(c2ccccc2)CC1 | ABL1 T315I phosphorylated | binding, competition with immobilised ligand | 1 µM | remaining binding | 88% |
| Cc1nc(Cc2cccc(C(F)(F)F)c2)sc1-c1ccc(C(N)=O)nc1 | ABL1 F317I phosphorylated | binding | 1 µM | remaining binding | 83% |
| Cc1ccc(NC(=O)c2ccc(CN3CCN(C)CC3)cc2)cc1Nc1nc(-c2cccnc2)cs1 | ABL1 | cell-free assay | 0.5 µM | remaining signal | 49.8% |
| Cc1nccc(COC(=O)N2C[C@@H]3[C@@H](CNC(=O)c4ccc5[nH]nnc5c4)[C@@H]3C2)n1 | ABL1 M351T phosphorylated | cell-free assay, competition with immobilised ligand | 1 µM | remaining binding | 95% |
| O=C(NCC1CCOCC1)c1n[nH]cc1NC(=O)c1c(F)cccc1F | ABL1 Q252H non-phosphorylated | binding, competition with immobilised ligand | 1 µM | remaining binding | 82% |

| Compound | target | test | setting | quantity | value |
| --- | --- | --- | --- | --- | --- |
| N#CCCc1ccc2c(c1)-c1[nH]c3ccc([N+](=O)[O-])cc3c1CC(=O)N2 | ABL1 | cell-free assay | 0.5 µM | remaining signal | 47.8% |
| CCCOc1ccc(OC)c(F)c1C(=O)c1ccc(C(=O)N[C@@H]2CNC[C@H]2NC(=O)c2ccc3[nH]ncc3c2)cc1 | ABL1 M351T | enzyme activity, inhibitor | 10 µM | remaining activity | 113% |
| C=CC(=O)N1CCC(C(=O)NCC(=O)N2CCN(c3nc(-c4cnc(N)nc4C(F)F)nc(N4CCOCC4)n3)CC2)CC1 | ABL1 T315I phosphorylated | binding, competition with immobilised ligand | 1 µM | remaining binding | 82% |
| CCN1CCN(Cc2ccc(C(=O)Nc3ccc(C)c(Oc4ccc5c(c4)CC(=O)N5)c3)cc2C(F)(F)F)CC1 | ABL1 non-phosphorylated | binding, competition with immobilised ligand | 1 µM | remaining binding | 2.1% |
| CC(=O)c1c(NS(C)(=O)=O)c2cc(-c3ccc(Cl)cc3)c(-c3ccc(Cl)cc3Cl)nc2n(C)c1=O | ABL1 T315I phosphorylated | cell-free assay, competition with immobilised ligand | 1 µM | remaining binding | 93% |
| COc1cc(/C=C/C(=O)CC(=O)/C=C/c2ccc(O)c(OC)c2)ccc1O | ABL1 | enzyme activity, inhibitor | 1 µM | activity vs control | 82% |
| O=C(NCCCN1CCOCC1)c1ccc(Nc2ncc(Cl)c(-c3ccc(Cl)s3)n2)cc1 | ABL1 phosphorylated | binding, competition with immobilised ligand | 1 µM | remaining binding | 36% |
| N[C@@H]1CCN(c2nccc(-c3cnn4ncccc34)n2)C1 | ABL1 phosphorylated | binding | 1 µM | remaining binding | 95% |
| COc1cc(-c2cc(-c3ccc(N4CCNCC4)cc3)cnc2N)cc(OC)c1OC | ABL1 M351T | enzyme activity, inhibitor | 0.1 µM | inhibition | 86% |
| Cc1ccc(NC(=O)c2ccc(C)c(C(F)(F)F)c2)cc1C#Cc1nn(C2CCC(O)CC2)c2ncnc(N)c12 (centres unmarked) | ABL1 Y253F | cell-free assay | 10 µM | remaining signal | 0% |
| O=C(c1ccc(Nc2nccc(-c3cc4ccccc4s3)n2)cc1)N1CCC(N2CCCC2)CC1 | ABL1 Q252H non-phosphorylated | binding, competition with immobilised ligand | 1 µM | remaining binding | 9.8% |
| CCOC(=O)c1c(C)[nH]c(/C=C2\C(=O)Nc3ccccc32)c1C | ABL1 | cell-free assay | 0.5 µM | remaining signal | 95.4% |
| O=C(c1ccc(Nc2ncc(Cl)c(-c3ccc(Cl)s3)n2)cc1)N1CCC(N2CCCC2)CC1 | Tyrosine-protein kinase ABL1, phosphorylated (ABL1, Homo sapiens, UniProt P00519, Q252H) | binding, competition with immobilised ligand | 1 µM | remaining binding | 4.2% |
| CN(c1ccnc(CNc2nc(Nc3ccc4c(c3)CC(=O)N4)ncc2C(F)(F)F)n1)S(C)(=O)=O | ABL1 M351T phosphorylated | cell-free assay, competition with immobilised ligand | 1 µM | remaining binding | 62% |
| c1nc2c(Nc3ccc4c(c3)OCCO4)nc(Nc3ccc4c(c3)OCCO4)nc2[nH]1 | ABL1 non-phosphorylated | enzyme activity, inhibitor | 10 µM | activity vs control | 2.1% |
| CC(=O)Nc1c(C(C)=O)c(=O)n(C)c2nc(-c3ccc(Cl)cc3Cl)c(-c3ccc(Cl)cc3)cc12 | ABL1 F317I non-phosphorylated | binding, competition with immobilised ligand | 1 µM | remaining binding | 77% |
| CNC(=O)[C@@H]1CC[C@@H](n2c(-c3ccc4cnccc4c3)nc3ccc(C(=O)NCc4cccc(C(N)=O)c4)cc32)C1 | ABL1 F317I phosphorylated | binding, competition with immobilised ligand | 1 µM | remaining binding | 100% |
